Test results as given in ChEMBL document CHEMBL1144184, “Preparation and biological evaluation of 5-substituted retinoic acids” (2008).
Calls of active or inactive are those of the source. The rule behind the calls is not given here.

Tests used:
HL-60 [1] = assay: Induction of human HL-60 cell differentiation assessed as cell surface CD11b antigen expression measured as mean fluorescence index at 0.0001 uM to 1 uM after 3 days by FACS relative to ATRA; format: functional
Outline: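 Thymidine-synchronized HL-60 cells, 10⁵ cells/well, cultured 3 days with retinoids (10^-10–10^-6 M) in RPMI-1640. CD11b surface expression quantified by flow cytometry (excitation 490 nm, emission 520 nm), 10⁴ cells counted per treatment. Readout is mean fluorescence index (% fluorescent cells × mean intensity), normalized to ATRA values.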

HL-60 [2] = assay: Antiproliferative activity against human HL-60 cells assessed as cell cycle distribution at 0.0001 uM to 1 uM after 3 days by FACS relative to ATRA; format: functional
Outline: (§1)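 HL-60 cells (RPMI-1640, 10% dextran-coated charcoal-treated FCS, kanamycin; S-phase synchronized twice with 2.5 mM thymidine) seeded 10⁵ cells/well and exposed to retinoids for 3 days at 37 °C, 5% CO₂. Cells permeabilized with 0.2% Triton-X plus RNase (37 °C, 1 h), stained with propidium iodide (4 °C, 20 min), and cell cycle phases quantified by flow cytometry (488 nm argon laser).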

HL-60 [3] = assay: Cell cycle arrest in human HL-60 cells assessed as accumulation at G0/G1 phase at 10 pM to 1 uM by FACS; format: functional, cell-based; outline: as §1
[4] = target: T1, Retinoic acid receptor beta (Homo sapiens) (UniProt P10826); assay: Increase in transcriptional activity of human RARbeta receptor expressed in human MG63 cells co-transfected with pGL3-RARE at 1 uM by luciferase reporter gene assay relative to ATRA; format: cell-based; settings: MG-63, in the assay text read “relative to control” for “relative to ATRA”
T1 sequence (whole entry): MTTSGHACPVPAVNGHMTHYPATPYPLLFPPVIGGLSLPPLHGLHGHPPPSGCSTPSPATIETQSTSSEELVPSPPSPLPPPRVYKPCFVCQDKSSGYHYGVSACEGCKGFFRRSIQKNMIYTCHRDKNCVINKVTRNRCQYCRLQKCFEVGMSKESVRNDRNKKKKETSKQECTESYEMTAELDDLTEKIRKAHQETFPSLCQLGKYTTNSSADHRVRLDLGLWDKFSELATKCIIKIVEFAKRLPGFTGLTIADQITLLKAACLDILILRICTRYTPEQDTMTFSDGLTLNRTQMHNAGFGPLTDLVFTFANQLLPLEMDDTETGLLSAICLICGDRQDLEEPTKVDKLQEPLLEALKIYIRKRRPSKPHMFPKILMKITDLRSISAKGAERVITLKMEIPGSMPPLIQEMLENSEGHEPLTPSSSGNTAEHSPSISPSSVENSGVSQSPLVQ
Outline: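 MG-63 osteosarcoma cells in DMEM with 10% charcoal-stripped FCS were seeded 2 × 10⁵/well the day before transfection. Cotransfected (Tfx-50) with human RARβ promoter–RARE3-SV40-luciferase reporter and pRL-CMV control. Retinoids applied for 2 days at 10^-6 M. Firefly luciferase normalized to Sea Pansy luciferase, expressed as fold induction over control. At least three repeats, mean ± SE.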

HL-60 [5] = assay: Induction of apoptosis in human HL-60 cells assessed as DNA fragmentation by agarose gel electrophoresis; format: functional, cell-based
Outline: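 HL-60 cells exposed to increasing retinoid concentrations. DNA isolated from each culture, run on a 2% agarose gel, stained with ethidium bromide and viewed under UV. Laddering scored as positive or negative.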

| Activity [4] | SMILES | Activity (HL-60 [1]) | Activity (HL-60 [2]) | Activity (HL-60 [3]) | Activity (HL-60 [5]) |
| --- | --- | --- | --- | --- | --- |
| Active | CC(/C=C/C1=C(Cc2ccc3ccccc3c2)CCCC1(C)C)=C\C=C\C(C)=C\C(=O)O | <0.22 | <0.81 | Active | inactive |
|  | CC(=C/C=C/C(C)=C/C(=O)O)/C=C/C1=C(Cc2ccccc2)CCCC1(C)C | 6 | 11 |  | inactive |
| Active | CC(/C=C/C1=C(Cc2ccccc2)CCCC1(C)C)=C\C=C\C(C)=C\C(=O)O | 2 | 2 | Active | inactive |
|  | CC(=C/C=C/C(C)=C/C(=O)O)/C=C/C1=C(Cc2ccc3ccccc3c2)CCCC1(C)C | <0.22 | <0.81 |  | inactive |
|  | CC(=C/C=C/C(C)=C/C(=O)O)/C=C/C1=C(CC(C)C)CCCC1(C)C | 10 | 16 |  | inactive |
| Active | CCCCC1=C(/C=C/C(C)=C/C=C/C(C)=C/C(=O)O)C(C)(C)CCC1 | 129 | 193 | Active | inactive |
| Active | CC(/C=C/C1=C(CC(C)C)CCCC1(C)C)=C\C=C\C(C)=C\C(=O)O | 310 | 35 | Active | inactive |
|  | CCCCC1=C(/C=C/C(C)=C\C=C\C(C)=C\C(=O)O)C(C)(C)CCC1 | 9 | 14 |  | inactive |
